Values after ≈ are worked out from the molar mass of the structure shown.
What was measured:
[1] = tested on: Pseudomonas aeruginosa; experiment: Antibacterial activity against MexA-MexB-OprM-overproducing Pseudomonas aeruginosa OCR1 by broth microdilution method; type: functional
Procedure, shortened: (§1)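 Standard broth microdilution in cation-adjusted Mueller-Hinton broth (25 mg Ca2+ and 12.5 mg Mg2+ per liter), inoculum 4×10^5 CFU/ml, against P. aeruginosa PAO1 or its laboratory mutants with defined resistance mechanisms. MIC was the lowest concentration completely inhibiting […] growth in wells. Determinations were done in duplicate.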

[2] = tested on: Pseudomonas aeruginosa; experiment: Ratio of MIC for Pseudomonas aeruginosa N044 to MIC for Pseudomonas aeruginosa PAO1; type: functional
Procedure, shortened: (§2)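 MICs were measured for PAO1-derived resistance mutants and the parent PAO1 by broth microdilution in cation-adjusted Mueller-Hinton broth (25 mg/liter Ca2+, 12.5 mg/liter Mg2+), inoculum 4×10^5 CFU/ml, in duplicate. MIC was the lowest concentration with complete growth inhibition. The ratio is the mutant MIC divided by the PAO1 MIC.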

[3] = tested on: Pseudomonas aeruginosa; experiment: Antibacterial activity against beta-lactamase and MexA-MexB-OprM-overproducing Pseudomonas aeruginosa N045 by broth microdilution method; type: functional
Procedure, shortened: (§3)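 Broth microdilution in cation-adjusted Mueller-Hinton broth (25 mg Ca2+ and 12.5 mg Mg2+ per liter), inoculum 4×10^5 CFU/ml. MIC was the lowest concentration completely inhibiting visible growth in wells. European clinical isolates were tested with S. aureus ATCC 29213 and P. aeruginosa ATCC 27853 as quality controls. PAO1-derived mutants were run in duplicate.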

[4] = tested on: Pseudomonas aeruginosa; experiment: Antibacterial activity against MexA-MexB-OprM-overproducing and OprD-deficient Pseudomonas aeruginosa N041 by broth microdilution method; type: functional; procedure, shortened: as §1
[5] = tested on: Pseudomonas aeruginosa; experiment: Ratio of MIC for Pseudomonas aeruginosa N043 to MIC for Pseudomonas aeruginosa PAO1; type: functional; procedure, shortened: as §2
[6] = tested on: Pseudomonas aeruginosa; experiment: Antibacterial activity against OprD-deficient Pseudomonas aeruginosa MR08 by broth microdilution method; type: functional; procedure, shortened: as §1
[7] = tested on: Pseudomonas aeruginosa; experiment: Antibacterial activity against Pseudomonas aeruginosa COR6 expressing MexC-MexD-OprJ gene by broth microdilution method; type: functional; procedure, shortened: as §1
[8] = tested on: Pseudomonas aeruginosa; experiment: Ratio of MIC for Pseudomonas aeruginosa N041 to MIC for Pseudomonas aeruginosa PAO1; type: functional; procedure, shortened: as §2
[9] = tested on: Pseudomonas aeruginosa; experiment: Ratio of MIC for Pseudomonas aeruginosa N092 to MIC for Pseudomonas aeruginosa PAO1; type: functional; procedure, shortened: as §2
[10] = tested on: Pseudomonas aeruginosa; experiment: Antibacterial activity against Pseudomonas aeruginosa N092 expressing MexE-MexF-OprN gene and OprD mutant gene and harboring nfxC mutant gene by broth microdilution method
[11] = tested on: Pseudomonas aeruginosa; experiment: Antibacterial activity against Pseudomonas aeruginosa N091 by broth microdilution method; type: functional; procedure, shortened: as §1
[12] = tested on: Pseudomonas aeruginosa; experiment: Antibacterial activity against beta-lactamase-overproducing Pseudomonas aeruginosa N043 by broth microdilution method; type: functional; procedure, shortened: as §1
[13] = tested on: Pseudomonas aeruginosa; experiment: Ratio of MIC for Pseudomonas aeruginosa OCR1 to MIC for Pseudomonas aeruginosa PAO1; type: functional; procedure, shortened: as §2
[14] = tested on: Pseudomonas aeruginosa; experiment: Antibacterial activity against beta-lactamase-overproducing and OprD-deficient Pseudomonas aeruginosa N044 by broth microdilution method; type: functional; procedure, shortened: as §1
[15] = tested on: Pseudomonas aeruginosa; experiment: Ratio of MIC for Pseudomonas aeruginosa N045 to MIC for Pseudomonas aeruginosa PAO1; type: functional; procedure, shortened: as §2
[16] = tested on: Pseudomonas aeruginosa; experiment: Ratio of MIC for Pseudomonas aeruginosa MR08 to MIC for Pseudomonas aeruginosa PAO1; type: functional; procedure, shortened: as §2
[17] = tested on: Pseudomonas aeruginosa; experiment: Antibacterial activity against Pseudomonas aeruginosa PAO1 by broth microdilution method; type: functional; procedure, shortened: as §1
[18] = tested on: Pseudomonas aeruginosa; experiment: Ratio of MIC for Pseudomonas aeruginosa COR6 to MIC for Pseudomonas aeruginosa PAO1; type: functional; procedure, shortened: as §2
[19] = tested on: Staphylococcus aureus; experiment: Antibacterial activity against methicillin-resistant Staphylococcus aureus by broth microdilution method; type: functional
Procedure, shortened: (§4)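 Standard broth microdilution in cation-adjusted Mueller-Hinton broth (25 mg Ca2+ and 12.5 mg Mg2+ per liter), inoculum 4×10^5 CFU/ml. Isolates were 60 German MRSA clinical strains, and penicillinase-plasmid-cured MRSA 123-1 and 12386-1. QC strain was S. aureus ATCC 29213.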

[20] = tested on: Staphylococcus aureus; experiment: Antibacterial activity against methicillin-resistant Staphylococcus aureus 123-1 expressing PBP 2a by broth microdilution method; type: functional; procedure, shortened: as §4
[21] = target: T1, MecA (Staphylococcus aureus, UniProt Q7DHH4); experiment: Binding affinity to PBP2a in methicillin-resistant Staphylococcus aureus 123-1 by [14C]benzylpenicillin labelled competitive assay
T1 sequence (Q7DHH4 whole entry): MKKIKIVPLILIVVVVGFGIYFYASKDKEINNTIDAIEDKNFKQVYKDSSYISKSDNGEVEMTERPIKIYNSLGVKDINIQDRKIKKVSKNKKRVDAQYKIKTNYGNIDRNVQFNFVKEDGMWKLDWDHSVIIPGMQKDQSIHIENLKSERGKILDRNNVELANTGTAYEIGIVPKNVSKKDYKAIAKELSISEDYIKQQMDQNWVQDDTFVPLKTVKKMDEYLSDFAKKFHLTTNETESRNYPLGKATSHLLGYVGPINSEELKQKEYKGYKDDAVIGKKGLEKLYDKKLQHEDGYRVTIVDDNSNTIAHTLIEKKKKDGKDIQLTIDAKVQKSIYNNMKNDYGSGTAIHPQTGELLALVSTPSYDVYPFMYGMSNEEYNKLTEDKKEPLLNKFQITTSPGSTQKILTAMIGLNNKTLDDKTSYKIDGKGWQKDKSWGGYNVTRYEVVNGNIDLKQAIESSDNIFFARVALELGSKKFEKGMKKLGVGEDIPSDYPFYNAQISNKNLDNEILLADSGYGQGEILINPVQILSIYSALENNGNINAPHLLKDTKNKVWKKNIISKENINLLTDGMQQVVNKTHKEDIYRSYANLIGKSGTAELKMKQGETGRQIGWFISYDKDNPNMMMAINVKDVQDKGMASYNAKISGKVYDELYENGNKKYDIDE
Procedure, shortened: (§5)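 Competition against [14C]benzylpenicillin. Membranes came from penicillinase-plasmid-cured MRSA lysed with lysostaphin (100 μg/ml), DNase (1 μg/ml) and sonication in 50 mM sodium phosphate, 10 mM MgCl2, pH 7.0. They were collected at 5,000 × g for 10 min, then 100,000 × g for 60 min, at final 8 mg/ml protein. Compound was added for 30 min, then label for 30 min, at 37°C. IC50 for 50% label-binding inhibition to PBP 2a was read by imaging analyzer.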

[22] = tested on: Staphylococcus aureus; experiment: Antibacterial activity against methicillin-resistant Staphylococcus aureus 12386-1 expressing PBP 2a by broth microdilution method; type: functional; procedure, shortened: as §4
[23] = tested on: Pseudomonas aeruginosa; experiment: Antibacterial activity against Pseudomonas aeruginosa clinical isolates by broth microdilution method; type: functional; procedure, shortened: as §3
[24] = target: T1, MecA; experiment: Binding affinity to PBP2a in methicillin-resistant Staphylococcus aureus 12386-1 by [14C]benzylpenicillin labelled competitive assay; procedure, shortened: as §5
[25] = tested on: Pseudomonas aeruginosa; experiment: Antibacterial activity against imipenem-resistant Pseudomonas aeruginosa clinical isolates by broth microdilution method; type: functional
Procedure, shortened: (§6)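 Standard broth microdilution in cation-adjusted Mueller-Hinton broth (25 mg Ca2+ and 12.5 mg Mg2+ per liter), inoculum 4×10^5 CFU/ml. MIC is the lowest concentration completely inhibiting […] growth in wells. […] P. aeruginosa ATCC 27853 serves as QC strain.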

[26] = tested on: Pseudomonas aeruginosa; experiment: Antibacterial activity against meropenem-resistant Pseudomonas aeruginosa clinical isolates by broth microdilution method; type: functional; procedure, shortened: as §6

Row | Compound | MIC [1] [µg/mL] | Ratio [2] | MIC [3] [µg/mL] | MIC [4] [µg/mL] | Ratio [5] | MIC [6] [µg/mL] | MIC [7] [µg/mL] | Ratio [8] | Ratio [9] | MIC [10] [µg/mL] | MIC [11] [µg/mL] | MIC [12] [µg/mL] | Ratio [13] | MIC [14] [µg/mL] | Ratio [15] | Ratio [16] | MIC [17] [µg/mL] | Ratio [18] | MIC50 [19] [µg/mL] | MIC90 [19] [µg/mL] | further results
1 | CC(C)(O/N=C(\C(=O)N[C@@H]1C(=O)N2C(C(=O)[O-])=C(C[n+]3ccccc3)CS[C@H]12)c1csc(N)n1)C(=O)O [CEFTAZIDIME] | 8 (≈ 14.6 µM) | 64 | 128 (≈ 234 µM) | 8 (≈ 14.6 µM) | 64 | 2 (≈ 3.66 µM) | 1 (≈ 1.83 µM) | 4 | 0.5 | 1 (≈ 1.83 µM) | 2 (≈ 3.66 µM) | 128 (≈ 234 µM) | 4 | 128 (≈ 234 µM) | 64 | 1 | 2 (≈ 3.66 µM) | 0.5 |  |  | 
2 | C[C@@H](O)[C@H]1C(=O)N2C(C(=O)O)=C(S[C@H]3C[C@@H](C(=O)N4CC[C@H](NC(=O)CNC(=N)N)C4)N(C)C3)[C@H](C)[C@H]12 [TOMOPENEM] | 0.5 (≈ 0.93 µM) | 32 | 1 (≈ 1.86 µM) | 2 (≈ 3.72 µM) | 2 | 1 (≈ 1.86 µM) | 0.25 (≈ 0.465 µM) | 8 | 2 | 0.5 (≈ 0.93 µM) | 0.25 (≈ 0.465 µM) | 0.5 (≈ 0.93 µM) | 2 | 8 (≈ 14.9 µM) | 4 | 4 | 0.25 (≈ 0.465 µM) | 1 | 4 (≈ 7.44 µM) | 8 (≈ 14.9 µM) | MIC [20]: 8 µg/mL (≈ 14.9 µM); IC50 [21]: 9.86 µM; MIC [22]: 8 µg/mL (≈ 14.9 µM); MIC50 [23]: 0.5 µg/mL (≈ 0.93 µM); MIC90 [23]: 4 µg/mL (≈ 7.44 µM); IC50 [24]: 5.39 µM
3 | C[C@@H](O)[C@H]1C(=O)N2C(C(=O)O)=C(SCCNC=N)C[C@H]12 [IMIPENEM ANHYDROUS] | 1 (≈ 3.34 µM) |  | 1 (≈ 3.34 µM) | 8 (≈ 26.7 µM) |  | 16 (≈ 53.4 µM) | 0.5 (≈ 1.67 µM) |  |  | 4 (≈ 13.4 µM) | 1 (≈ 3.34 µM) | 1 (≈ 3.34 µM) |  | 32 (≈ 107 µM) |  |  | 1 (≈ 3.34 µM) |  | 4 (≈ 13.4 µM) | > 32 | MIC [20]: 32 µg/mL (≈ 107 µM); IC50 [21]: 568 µM; MIC [22]: 16 µg/mL (≈ 53.4 µM); MIC50 [23]: 2 µg/mL (≈ 6.68 µM); MIC90 [23]: 32 µg/mL (≈ 107 µM); MIC [25]: ≥ 16 µg/mL; IC50 [24]: 254 µM
4 | NCC[C@H](O)C(=O)N[C@@H]1C[C@H](N)[C@@H](O[C@H]2O[C@H](CN)[C@@H](O)[C@H](O)[C@H]2O)[C@H](O)[C@H]1O[C@H]1O[C@H](CO)[C@@H](O)[C@H](N)[C@H]1O [AMIKACIN] | 4 (≈ 6.83 µM) | 2 | 8 (≈ 13.7 µM) | 4 (≈ 6.83 µM) | 2 | 4 (≈ 6.83 µM) | 0.5 (≈ 0.854 µM) | 1 | 0.5 | 2 (≈ 3.42 µM) | 4 (≈ 6.83 µM) | 8 (≈ 13.7 µM) | 1 | 8 (≈ 13.7 µM) | 2 | 1 | 4 (≈ 6.83 µM) | 0.125 |  |  | 
5 | C[C@@H](O)[C@H]1C(=O)N2C(C(=O)O)=C(S[C@@H]3CN[C@H](C(=O)N(C)C)C3)[C@H](C)[C@H]12 [MEROPENEM] | 2 (≈ 5.22 µM) | 32 | 2 (≈ 5.22 µM) | 16 (≈ 41.7 µM) | 2 | 4 (≈ 10.4 µM) | 0.5 (≈ 1.3 µM) | 32 | 2 | 1 (≈ 2.61 µM) | 0.5 (≈ 1.3 µM) | 1 (≈ 2.61 µM) | 4 | 16 (≈ 41.7 µM) | 4 | 8 | 0.5 (≈ 1.3 µM) | 1 | 8 (≈ 20.9 µM) | 32 (≈ 83.4 µM) | MIC [20]: 32 µg/mL (≈ 83.4 µM); MIC [26]: ≥ 16 µg/mL; IC50 [21]: 339 µM; MIC [22]: 16 µg/mL (≈ 41.7 µM); MIC50 [23]: 1 µg/mL (≈ 2.61 µM); MIC90 [23]: 16 µg/mL (≈ 41.7 µM); IC50 [24]: 138 µM
6 | C[C@H]1COc2c(N3CCN(C)CC3)c(F)cc3c(=O)c(C(=O)O)cn1c23.C[C@H]1COc2c(N3CCN(C)CC3)c(F)cc3c(=O)c(C(=O)O)cn1c23.O [LEVOFLOXACIN] |  |  |  |  |  | 0.5 | 8 |  |  | 8 | 0.5 | 0.25 |  | 0.25 |  |  | 0.5 |  |  |  | 
